# Key:
# Format in all cases: functional
# [1] = tested on: Staphylococcus haemolyticus; experiment: In vitro minimum inhibitory concentration against Staphylococcus hemolyticus 602 cell line; conditions: strain 602
# [2] = tested on: Staphylococcus aureus; experiment: In vitro minimum inhibitory concentration against Staphylococcus aureus Tour
# [3] = tested on: Pseudomonas aeruginosa; experiment: In vitro minimum inhibitory concentration against Pseudomonas aeruginosa ATCC 10145
# [4] = tested on: Streptococcus pyogenes; experiment: Subcutaneously administration into mice infected with Streptococcus pyogenes C 203; conditions: sc
# Summary of the method: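 Mice (five per treatment group, five groups) infected intraperitoneally with about 10⁵ cells of Strep. pyogenes C 203, about 100× the LD50. ED50 (mg/kg) was calculated from the percentage of mice surviving at each dose on day 7.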
# [5] = tested on: Streptococcus pneumoniae; experiment: In vitro minimum inhibitory concentration against Streptococcus pneumoniae UC41
# [6] = tested on: Proteus vulgaris; experiment: In vitro minimum inhibitory concentration against Proteus vulgaris X 19 ATCC 881
# [7] = tested on: Enterococcus faecalis; experiment: In vitro minimum inhibitory concentration against Streptococcus faecalis ATCC 7080
# [8] = tested on: Streptococcus pyogenes; experiment: In vitro minimum inhibitory concentration against Streptococcus pyogenes C 203
# [9] = tested on: Escherichia coli; experiment: In vitro minimum inhibitory concentration against Escherichia coli SKF 12140
# [10] = tested on: Staphylococcus epidermidis; experiment: In vitro minimum inhibitory concentration against Staphylococcus epidermis ATCC 12228
Compound,MIC [1] [µg/mL],MIC [2] [µg/mL],MIC [3] [µg/mL],ED50 [4] [mg/kg],MIC [5] [µg/mL],MIC [6] [µg/mL],MIC [7] [µg/mL],MIC [8] [µg/mL],MIC [9] [µg/mL],MIC [10] [µg/mL]
CNCCCN(C)C(=O)[C@H]1NC(=O)[C@H]2NC(=O)[C@H](NC(=O)[C@@H]3NC(=O)[C@H]4NC(=O)[C@@H](Cc5ccc(c(Cl)c5)Oc5cc3cc(c5O)Oc3ccc(cc3Cl)[C@H]2O)NC(=O)[C@H](N)c2ccc(O)c(c2)Oc2cc(O)cc4c2)c2ccc(O)c(c2)-c2c(O)cc(O)cc21,0.06,0.06,16,0.95,0.12,32,0.12,0.06,2,0.06
CN(C)CCCCNC(=O)[C@H]1NC(=O)[C@H]2NC(=O)[C@H](NC(=O)[C@@H]3NC(=O)[C@H]4NC(=O)[C@@H](Cc5ccc(c(Cl)c5)Oc5cc3cc(c5O)Oc3ccc(cc3Cl)[C@H]2O)NC(=O)[C@H](N)c2ccc(O)c(c2)Oc2cc(O)cc4c2)c2ccc(O)c(c2)-c2c(O)cc(O)cc21,0.12,0.06,32,0.54,0.12,32,0.12,0.06,8,0.06
CN(C)CCNC(=O)[C@H]1NC(=O)[C@H]2NC(=O)[C@H](NC(=O)[C@@H]3NC(=O)[C@H]4NC(=O)[C@@H](Cc5ccc(c(Cl)c5)Oc5cc3cc(c5O)Oc3ccc(cc3Cl)[C@H]2O)NC(=O)[C@H](N)c2ccc(O)c(c2)Oc2cc(O)cc4c2)c2ccc(O)c(c2)-c2c(O)cc(O)cc21,0.06,0.06,16,1.25,0.12,32,0.12,0.06,4,0.06
CN(C)CCN(C)C(=O)[C@H]1NC(=O)[C@H]2NC(=O)[C@H](NC(=O)[C@@H]3NC(=O)[C@H]4NC(=O)[C@@H](Cc5ccc(c(Cl)c5)Oc5cc3cc(c5O)Oc3ccc(cc3Cl)[C@H]2O)NC(=O)[C@H](N)c2ccc(O)c(c2)Oc2cc(O)cc4c2)c2ccc(O)c(c2)-c2c(O)cc(O)cc21,0.06,0.06,64,1.25,0.06,64,0.12,0.06,8,0.06
NCCNC(=O)[C@H]1NC(=O)[C@H]2NC(=O)[C@H](NC(=O)[C@@H]3NC(=O)[C@H]4NC(=O)[C@@H](Cc5ccc(c(Cl)c5)Oc5cc3cc(c5O)Oc3ccc(cc3Cl)[C@H]2O)NC(=O)[C@H](N)c2ccc(O)c(c2)Oc2cc(O)cc4c2)c2ccc(O)c(c2)-c2c(O)cc(O)cc21,0.12,0.06,16,1.25,0.12,16,0.12,0.06,4,0.03
NCCCCNC(=O)[C@H]1NC(=O)[C@H]2NC(=O)[C@H](NC(=O)[C@@H]3NC(=O)[C@H]4NC(=O)[C@@H](Cc5ccc(c(Cl)c5)Oc5cc3cc(c5O)Oc3ccc(cc3Cl)[C@H]2O)NC(=O)[C@H](N)c2ccc(O)c(c2)Oc2cc(O)cc4c2)c2ccc(O)c(c2)-c2c(O)cc(O)cc21,0.12,0.06,32,0.54,0.12,32,0.12,0.06,8,0.06
CN(C)CCCCCNC(=O)[C@H]1NC(=O)[C@H]2NC(=O)[C@H](NC(=O)[C@@H]3NC(=O)[C@H]4NC(=O)[C@@H](Cc5ccc(c(Cl)c5)Oc5cc3cc(c5O)Oc3ccc(cc3Cl)[C@H]2O)NC(=O)[C@H](N)c2ccc(O)c(c2)Oc2cc(O)cc4c2)c2ccc(O)c(c2)-c2c(O)cc(O)cc21,0.12,0.06,64,0.72,0.12,128,0.12,0.06,8,0.06
N[C@H]1C(=O)N[C@@H]2Cc3ccc(c(Cl)c3)Oc3cc4cc(c3O)Oc3ccc(cc3Cl)[C@@H](O)[C@@H]3NC(=O)[C@H](NC(=O)[C@@H]4NC(=O)[C@@H](NC2=O)c2cc(O)cc(c2)Oc2cc1ccc2O)c1ccc(O)c(c1)-c1c(O)cc(O)cc1[C@@H](C(=O)NCCCN1CCOCC1)NC3=O,0.12,0.06,32,1.4,0.12,64,0.12,0.06,8,0.06
NCCCCCCNC(=O)[C@H]1NC(=O)[C@H]2NC(=O)[C@H](NC(=O)[C@@H]3NC(=O)[C@H]4NC(=O)[C@@H](Cc5ccc(c(Cl)c5)Oc5cc3cc(c5O)Oc3ccc(cc3Cl)[C@H]2O)NC(=O)[C@H](N)c2ccc(O)c(c2)Oc2cc(O)cc4c2)c2ccc(O)c(c2)-c2c(O)cc(O)cc21,0.12,0.06,64,0.54,0.06,64,0.12,0.06,4,0.06
CNCCCNC(=O)[C@H]1NC(=O)[C@H]2NC(=O)[C@H](NC(=O)[C@@H]3NC(=O)[C@H]4NC(=O)[C@@H](Cc5ccc(c(Cl)c5)Oc5cc3cc(c5O)Oc3ccc(cc3Cl)[C@H]2O)NC(=O)[C@H](N)c2ccc(O)c(c2)Oc2cc(O)cc4c2)c2ccc(O)c(c2)-c2c(O)cc(O)cc21,0.25,0.06,16,0.95,0.12,16,0.12,0.06,4,0.06
CNCCNC(=O)[C@H]1NC(=O)[C@H]2NC(=O)[C@H](NC(=O)[C@@H]3NC(=O)[C@H]4NC(=O)[C@@H](Cc5ccc(c(Cl)c5)Oc5cc3cc(c5O)Oc3ccc(cc3Cl)[C@H]2O)NC(=O)[C@H](N)c2ccc(O)c(c2)Oc2cc(O)cc4c2)c2ccc(O)c(c2)-c2c(O)cc(O)cc21,0.06,0.06,32,2.2,0.12,32,0.12,0.06,4,0.03
CCCCN(CCCC)CCCNC(=O)[C@H]1NC(=O)[C@H]2NC(=O)[C@H](NC(=O)[C@@H]3NC(=O)[C@H]4NC(=O)[C@@H](Cc5ccc(c(Cl)c5)Oc5cc3cc(c5O)Oc3ccc(cc3Cl)[C@H]2O)NC(=O)[C@H](N)c2ccc(O)c(c2)Oc2cc(O)cc4c2)c2ccc(O)c(c2)-c2c(O)cc(O)cc21,–,0.12,64,0.72,0.12,32,0.12,0.06,8,0.06

# From ChEMBL document CHEMBL1124366, “Synthesis and biological properties of N63-carboxamides of teicoplanin antibiotics. Structure-activity relationships” (J Med Chem, 1989)
